ChEMBL document CHEMBL1156002, “Synthesis, Raman, FT-IR, NMR spectroscopic characterization, antimicrobial activity, cytotoxicity and DNA binding of new mixed aza-oxo-thia macrocyclic compounds” (2009)

Key:
Type in all cases: functional
Kluyveromyces marxianus [1] = assay: Antifungal activity against Kluyveromyces fragilis NRRL 2415 at 10 ug after 72 hrs by agar disk diffusion assay; conditions: NRRL 2415, 72 h, read-out: IZ
Outline: (§1)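 Sterile 6 mm paper discs were loaded with ligand solution freshly prepared in DMSO and placed on inoculated agar. The inoculum came from broth cultures: bacteria in Nutrient Broth at 30 °C for 24 h, yeasts in Malt Extract Broth for 48 h. Plates were incubated at 35 °C for 24 h (bacteria) or 25 °C for 72 h (yeasts). A DMSO solvent control and a reference antibiotic disc were included on each plate.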

Rhodotorula mucilaginosa [2] = assay: Antifungal activity against Rhodotorula rubra DSM 70403 at 10 ug after 72 hrs by agar disk diffusion assay; conditions: DSM 70403, 72 h, read-out: IZ; outline: as §1
Candida albicans [3] = assay: Antifungal activity against Candida albicans ATCC 10231 at 10 ug after 72 hrs by agar disk diffusion assay; conditions: ATCC 10231, 72 h, read-out: IZ; outline: as §1
[4] = system: Hanseniaspora guilliermondii; assay: Antifungal activity against Hanseniaspora guilliermondii DSM 3432 at 10 ug after 72 hrs by agar disk diffusion assay; conditions: DSM 3432, 72 h, read-out: IZ; outline: as §1
Debaryomyces hansenii [5] = assay: Antifungal activity against Debaryomyces hansenii DSM 70238 at 10 ug after 72 hrs by agar disk diffusion assay; conditions: DSM 70238, 72 h, read-out: IZ; outline: as §1
Escherichia coli [6] = assay: Antibacterial activity against Escherichia coli ATCC 11230 at 30 ug after 24 hrs by agar disk diffusion assay; conditions: ATCC 11230, 24 h, read-out: IZ
Outline: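 Bacteria pre-grown in Nutrient Broth at 30 °C for 24 h. Sterile 6 mm discs loaded with compound solutions freshly made in DMSO were placed on inoculated agar and incubated at 35 °C for 24 h. The medium was supplemented with DMSO as a solvent control, and an appropriate reference antibiotic disc was added to each plate.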

Staphylococcus aureus [7] = assay: Antibacterial activity against Staphylococcus aureus ATCC 6538 at 30 ug after 24 hrs by agar disk diffusion assay; conditions: ATCC 6538, 24 h, read-out: IZ; outline: as §1
Klebsiella pneumoniae [8] = assay: Antibacterial activity against Klebsiella pneumoniae UC57 at 30 ug after 24 hrs by agar disk diffusion assay; conditions: UC57, 24 h, read-out: IZ
Outline: (§2)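 Disk diffusion with sterile 6 mm discs loaded with DMSO solutions of the test agents and placed on inoculated agar. Bacteria were pre-grown in Nutrient Broth at 30 °C for 24 h, and plates were incubated at 35 °C for 24 h. Each plate carried a reference antibiotic disc matched to the organism, and a DMSO-only solvent control was run.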

Bacillus cereus [9] = assay: Antibacterial activity against Bacillus cereus ATCC 7064 at 30 ug after 24 hrs by agar disk diffusion assay; conditions: ATCC 7064, 24 h, read-out: IZ; outline: as §2
Micrococcus luteus [10] = assay: Antibacterial activity against Micrococcus luteus La 2971 at 30 ug after 24 hrs by agar disk diffusion assay; conditions: La 2971, 24 h, read-out: IZ; outline: as §2
Proteus vulgaris [11] = assay: Antibacterial activity against Proteus vulgaris ATCC 8427 at 30 ug after 24 hrs by agar disk diffusion assay; conditions: ATCC 8427, 24 h, read-out: IZ; outline: as §2
[12] = system: Mycolicibacterium smegmatis; assay: Antibacterial activity against Mycobacterium smegmatis CCM 2067 at 30 ug after 24 hrs by agar disk diffusion assay; conditions: CCM 2067, 24 h, read-out: IZ; outline: as §2
Listeria monocytogenes [13] = assay: Antibacterial activity against Listeria monocytogenes ATCC 15313 at 30 ug after 24 hrs by agar disk diffusion assay; conditions: ATCC 15313, 24 h, read-out: IZ; outline: as §2
Pseudomonas aeruginosa [14] = assay: Antibacterial activity against Pseudomonas aeruginosa ATCC 27853 at 30 ug after 24 hrs by agar disk diffusion assay; conditions: ATCC 27853, 24 h, read-out: IZ; outline: as §2
Kluyveromyces marxianus [15] = assay: Antifungal activity against Kluyveromyces fragilis NRRL 2415 at 20 ug after 72 hrs by agar disk diffusion assay; conditions: NRRL 2415, 72 h, read-out: IZ
Outline: (§3)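 Yeasts were pre-grown in Malt Extract Broth for 48 h. Sterile 6 mm discs loaded with compound solutions freshly made in DMSO were placed on inoculated agar and incubated at 25 °C for 72 h. The medium was supplemented with DMSO as a solvent control, and an appropriate reference antifungal disc was added to each plate.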

Rhodotorula mucilaginosa [16] = assay: Antifungal activity against Rhodotorula rubra DSM 70403 at 20 ug after 72 hrs by agar disk diffusion assay; conditions: DSM 70403, 72 h, read-out: IZ; outline: as §3
Candida albicans [17] = assay: Antifungal activity against Candida albicans ATCC 10231 at 20 ug after 72 hrs by agar disk diffusion assay; conditions: ATCC 10231, 72 h, read-out: IZ; outline: as §3
[18] = system: Hanseniaspora guilliermondii; assay: Antifungal activity against Hanseniaspora guilliermondii DSM 3432 at 20 ug after 72 hrs by agar disk diffusion assay; conditions: DSM 3432, 72 h, read-out: IZ; outline: as §3
Debaryomyces hansenii [19] = assay: Antifungal activity against Debaryomyces hansenii DSM 70238 at 20 ug after 72 hrs by agar disk diffusion assay; conditions: DSM 70238, 72 h, read-out: IZ; outline: as §3
Escherichia coli [20] = assay: Antibacterial activity against Escherichia coli ATCC 11230 at 10 ug after 24 hrs by agar disk diffusion assay; conditions: ATCC 11230, 24 h, read-out: IZ; outline: as §2
Staphylococcus aureus [21] = assay: Antibacterial activity against Staphylococcus aureus ATCC 6538 at 10 ug after 24 hrs by agar disk diffusion assay; conditions: ATCC 6538, 24 h, read-out: IZ; outline: as §1
Klebsiella pneumoniae [22] = assay: Antibacterial activity against Klebsiella pneumoniae UC57 at 10 ug after 24 hrs by agar disk diffusion assay; conditions: UC57, 24 h, read-out: IZ; outline: as §2
Bacillus cereus [23] = assay: Antibacterial activity against Bacillus cereus ATCC 7064 at 10 ug after 24 hrs by agar disk diffusion assay; conditions: ATCC 7064, 24 h, read-out: IZ; outline: as §2
Micrococcus luteus [24] = assay: Antibacterial activity against Micrococcus luteus La 2971 at 10 ug after 24 hrs by agar disk diffusion assay; conditions: La 2971, 24 h, read-out: IZ; outline: as §2
Proteus vulgaris [25] = assay: Antibacterial activity against Proteus vulgaris ATCC 8427 at 10 ug after 24 hrs by agar disk diffusion assay; conditions: ATCC 8427, 24 h, read-out: IZ; outline: as §2
[26] = system: Mycolicibacterium smegmatis; assay: Antibacterial activity against Mycobacterium smegmatis CCM 2067 at 10 ug after 24 hrs by agar disk diffusion assay; conditions: CCM 2067, 24 h, read-out: IZ; outline: as §2
Listeria monocytogenes [27] = assay: Antibacterial activity against Listeria monocytogenes ATCC 15313 at 10 ug after 24 hrs by agar disk diffusion assay; conditions: ATCC 15313, 24 h, read-out: IZ; outline: as §2
Pseudomonas aeruginosa [28] = assay: Antibacterial activity against Pseudomonas aeruginosa ATCC 27853 at 10 ug after 24 hrs by agar disk diffusion assay; conditions: ATCC 27853, 24 h, read-out: IZ; outline: as §2

Clc1ccccc1C(c1ccccc1)(c1ccccc1)n1ccnc1 [CLOTRIMAZOLE]
zone of inhibition at 10 µg/disc (Kluyveromyces marxianus [1]): 15 mm | zone of inhibition at 10 µg/disc (Rhodotorula mucilaginosa [2]): 18 mm | zone of inhibition at 10 µg/disc (Candida albicans [3]): 16 mm | zone of inhibition at 10 µg/disc [4]: 22 mm | zone of inhibition at 10 µg/disc (Debaryomyces hansenii [5]): 18 mm

CO/N=C(\C(=O)N[C@@H]1C(=O)N2C(C(=O)O)=C(COC(C)=O)CS[C@H]12)c1csc(N)n1 [CEFOTAXIME]
zone of inhibition at 30 µg/disc (Escherichia coli [6]): 10 mm | zone of inhibition at 30 µg/disc (Staphylococcus aureus [7]): 12 mm | zone of inhibition at 30 µg/disc (Klebsiella pneumoniae [8]): 13 mm | zone of inhibition at 30 µg/disc (Bacillus cereus [9]): 54 mm | zone of inhibition at 30 µg/disc (Micrococcus luteus [10]): 18 mm | zone of inhibition at 30 µg/disc (Proteus vulgaris [11]): 14 mm | zone of inhibition at 30 µg/disc [12]: 11 mm | zone of inhibition at 30 µg/disc (Listeria monocytogenes [13]): 16 mm | zone of inhibition at 30 µg/disc (Pseudomonas aeruginosa [14]): 32 mm

CC(=O)N1CCN(c2ccc(OCC3COC(Cn4ccnc4)(c4ccc(Cl)cc4Cl)O3)cc2)CC1 (configuration not stated) [KETOCONAZOLE]
zone of inhibition at 20 µg/disc (Kluyveromyces marxianus [15]): 21 mm | zone of inhibition at 20 µg/disc (Rhodotorula mucilaginosa [16]): 16 mm | zone of inhibition at 20 µg/disc (Candida albicans [17]): 22 mm | zone of inhibition at 20 µg/disc [18]: 24 mm | zone of inhibition at 20 µg/disc (Debaryomyces hansenii [19]): 14 mm

CN[C@H](CC(C)C)C(=O)N[C@H]1C(=O)N[C@@H](CC(N)=O)C(=O)N[C@H]2C(=O)N[C@H]3C(=O)N[C@H](C(=O)N[C@H](C(=O)O)c4cc(O)cc(O)c4-c4cc3ccc4O)[C@H](O)c3ccc(c(Cl)c3)Oc3cc2cc(c3O[C@@H]2O[C@H](CO)[C@@H](O)[C@H](O)[C@H]2O[C@H]2C[C@](C)(N)[C@H](O)[C@H](C)O2)Oc2ccc(cc2Cl)[C@H]1O [VANCOMYCIN]
zone of inhibition at 30 µg/disc (Escherichia coli [6]): 22 mm | zone of inhibition at 30 µg/disc (Staphylococcus aureus [7]): 13 mm | zone of inhibition at 30 µg/disc (Klebsiella pneumoniae [8]): 22 mm | zone of inhibition at 30 µg/disc (Bacillus cereus [9]): 10 mm | zone of inhibition at 30 µg/disc (Micrococcus luteus [10]): 20 mm | zone of inhibition at 30 µg/disc (Proteus vulgaris [11]): 18 mm | zone of inhibition at 30 µg/disc [12]: 20 mm | zone of inhibition at 30 µg/disc (Listeria monocytogenes [13]): 26 mm | zone of inhibition at 30 µg/disc (Pseudomonas aeruginosa [14]): 34 mm

CC1(C)S[C@@H]2[C@H](NC(=O)[C@H](N)c3ccccc3)C(=O)N2[C@H]1C(=O)O [AMPICILLIN]
zone of inhibition at 10 µg/disc (Escherichia coli [20]): 12 mm | zone of inhibition at 10 µg/disc (Staphylococcus aureus [21]): 16 mm | zone of inhibition at 10 µg/disc (Klebsiella pneumoniae [22]): 14 mm | zone of inhibition at 10 µg/disc (Bacillus cereus [23]): 10 mm | zone of inhibition at 10 µg/disc (Micrococcus luteus [24]): 16 mm | zone of inhibition at 10 µg/disc (Proteus vulgaris [25]): 12 mm | zone of inhibition at 10 µg/disc [26]: 21 mm | zone of inhibition at 10 µg/disc (Listeria monocytogenes [27]): 12 mm | zone of inhibition at 10 µg/disc (Pseudomonas aeruginosa [28]): 32 mm
